Laboratory results as given in ChEMBL document CHEMBL4385601, “Anti-Zika Activity of a Library of Synthetic Carbohydrate Receptors” (J Med Chem, 2019).
pIC50: −log10 of the molar value. Calls of active or inactive are those of the source. The calls are words filed in the database; no cut-off is given here.

Assays:
Zika virus [1] = assay: Antiviral activity against Zika virus harboring subgenomic GFP replicon infected in African green monkey Vero cells assessed as reduction in viral infection treated 24 hrs post-infection and measured 72 hrs post-infection; assay type: functional, organism-based
How it was run: (§1)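 Vero cells were infected with a predetermined dose of ZIKV GFP reporter virus particles. Compound was added 4 h or 24 h after infection. Plates were fixed 72 h post-infection and GFP+ cells per well counted by whole-well imaging.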

Vero [2] = assay: Inhibition of envelope glycoprotein N154Q mutant in Zika virus infected in African green monkey Vero cells assessed as reduction in viral infection up to 200 uM pretreated for 30 mins followed by viral infection and measured 72 hrs post-infection; assay type: cell-based
How it was run: (§2)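 N154Q reporter particles were made by transfecting 293T cells 1:1 with C-prME-N154Q and subgenomic WNV GFP replicon plasmids, harvested at 48 h. Vero cells were pretreated with compound for 30 min at room temperature, then infected with wild-type or N154Q particles. GFP+ cells per well were counted from whole-well images at 72 h; mean ±SD of triplicate wells.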

[3] = Cytotoxicity against African green monkey Vero cells assessed as reduction in cell viability measured after 72 hrs by Celltiter-Glo luminescence assay; assay type: cell-based; details: chlorocebus sabaeus, read-out: TC50
How it was run: (§3)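 Vero or HeLa cells at 5,000/well were exposed to compound in duplicate for 72 h at 37 °C. Viability was read as cellular ATP by CellTiter-Glo luminescence and normalised to DMSO-treated cells as 100%. TC50 came from 4-parameter sigmoidal logistic fits.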

Zika virus [4] = assay: Antiviral activity against Zika virus PRVABC-59 infected in African green monkey Vero cells assessed as reduction in viral infection at 200 uM pretreated for 30 mins followed by viral infection and measured by DAPI staining-based fluorescence microscopic method; assay type: functional, organism-based
How it was run: (§4)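 Vero cells at 7,500/well were pretreated with compound for 30 min at room temperature. They were then infected with PRVABC59 at a titration-set dose giving ~2000-3000 infected cells/well. Cells were fixed and stained with 4G2 anti-envelope antibody plus Alexa 488 secondary. Whole wells were imaged and positive cells counted, in triplicate wells, with the experiment repeated. Microscopy images were taken with DAPI nuclear counterstain.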

Zika virus [5] = assay: Antiviral activity against Zika virus PRVABC-59 infected in African green monkey Vero cells assessed as reduction in viral infection up to 200 uM pretreated for 30 mins followed by viral infection and measured by 4G2 antibody based assay; assay type: functional, organism-based; how it was run: as §4
Zika virus [6] = assay: Antiviral activity against Zika virus harboring subgenomic GFP replicon infected in African green monkey Vero cells assessed as reduction in viral infection treated 4 hrs post-infection and measured 72 hrs post-infection; assay type: functional, organism-based; how it was run: as §1
Zika virus [7] = assay: Antiviral activity against Zika virus harboring subgenomic GFP replicon infected in African green monkey Vero cells assessed as reduction in viral infection preincubated for 30 mins followed by viral infection and measured after 72 hrs; assay type: functional, organism-based; details: for pIC50: Zika virus, Vero, read-out: IC50
How it was run: (§5)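 Vero or HeLa cells (DMEM, 10% FBS) at 5,000/well were pretreated 30 min at room temperature; compound came from 10 mM DMSO stock diluted in medium. Cells were infected with reporter particles (ZIKV C-prM-E carrying a WNV GFP replicon) at a dose giving up to 1000 GFP+ cells/well. After 72 h at 37 °C, whole-well GFP+ counts were normalised to DMSO-treated infected cells. Wells were run in duplicate/triplicate, three experiments; IC50 taken from curve fits.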

Zika virus [8] = assay: Antiviral activity against Zika virus harboring subgenomic GFP replicon infected in African green monkey Vero cells assessed as reduction in viral infection at 100 uM preincubated for 30 mins followed by viral infection and measured after 72 hrs; assay type: functional, organism-based
[9] = Binding affinity to alpha mannose in CD2Cl2 by NMR analysis
[10] = Binding affinity to beta mannose in CD2Cl2 by NMR analysis
Zika virus [11] = assay: Antiviral activity against Zika virus harboring subgenomic GFP replicon infected in human HeLa cells assessed as reduction in viral infection preincubated for 30 mins followed by viral infection and measured after 72 hrs; assay type: functional, organism-based; how it was run: as §5
[12] = Cytotoxicity against human HeLa cells assessed as reduction in cell viability measured after 72 hrs by Celltiter-Glo luminescence assay; assay type: cell-based; details: read-out: TC50; how it was run: as §3
Vero [13] = assay: Inhibition of envelope glycoprotein N154Q mutant in Zika virus infected in African green monkey Vero cells assessed as reduction in viral infection up to 8 uM pretreated for 30 mins followed by viral infection and measured 72 hrs post-infection; assay type: cell-based; how it was run: as §2
Zika virus [14] = assay: Antiviral activity against Zika virus PRVABC-59 infected in African green monkey Vero cells assessed as reduction in viral infection at 8 uM pretreated for 30 mins followed by viral infection and measured by DAPI staining-based fluorescence microscopic method; assay type: functional, organism-based; how it was run: as §4
Zika virus [15] = assay: Antiviral activity against Zika virus PRVABC-59 infected in African green monkey Vero cells assessed as reduction in viral infection up to 8 uM pretreated for 30 mins followed by viral infection and measured by 4G2 antibody based assay; assay type: functional, organism-based; how it was run: as §4
[16] = Therapeutic index, ratio of TC50 for African green monkey Vero cells to IC50 for Zika virus harboring subgenomic GFP replicon infected in African green monkey Vero cells; assay type: toxicity; details: read-out: TI

| Compound | Activity (Zika virus [1]) | CC50 at 72 h [3] [µM] | Activity (Zika virus [6]) | pIC50 (Zika virus [7]) | Activity (Zika virus [8]) | Ka [9] | Ka [10] | pIC50 (Zika virus [11]) | CC50 at 72 h [12] [nM] | further results |
| --- | --- | --- | --- | --- | --- | --- | --- | --- | --- | --- |
| Cc1ccc(C(=O)Nc2ccc(S(=O)(=O)O)c3cc(S(=O)(=O)O)cc(S(=O)(=O)O)c23)cc1NC(=O)c1cccc(NC(=O)Nc2cccc(C(=O)Nc3cc(C(=O)Nc4ccc(S(=O)(=O)O)c5cc(S(=O)(=O)O)cc(S(=O)(=O)O)c45)ccc3C)c2)c1 [SURAMIN] | inactive | > 200 | inactive | 4.36 | – | – | – | – | – | inhibition (Vero [2]): Active; Activity (Zika virus [4]): Active; Activity (Zika virus [5]): Active; Activity (Zika virus [7]): Dose-dependent effect |
| c1coc(CNCc2cc(CNCc3ccco3)cc(-c3cc(CNCc4ccco4)cc(CNCc4ccco4)c3)c2)c1 | inactive | 5.43 | inactive | 5.95 | Active | 1.1 ×10² /M | 5.4 ×10¹ /M | 6.46 | 2510 | – |
| c1coc(CNCc2cc(CNCc3ccco3)cc(-c3cc(CNCc4ccco4)cc(Cn4cc(COCCOCCOCCOCc5cn(Cc6cc(CNCc7ccco7)cc(-c7cc(CNCc8ccco8)cc(CNCc8ccco8)c7)c6)nn5)nn4)c3)c2)c1 | – | 51.5 | – | 4.91 | Active | – | – | 5.86 | 2220 | – |
| C(=N\Cc1cc(C/N=C/c2ccco2)cc(-c2cc(C/N=C/c3ccco3)cc(C/N=C/c3ccco3)c2)c1)/c1ccco1 | – | – | – | < 4.00 | Active | 2 ×10² /M | 3.7 ×10¹ /M | – | – | – |
| NCc1cc(CN)cc(-c2cc(CN)cc(CN)c2)c1 | – | – | – | < 4.00 | Active | – | – | – | – | – |
| O=C(NCc1cc(CNC(=O)c2cccs2)cc(-c2cc(CNC(=O)c3cccs3)cc(CNC(=O)c3cccs3)c2)c1)c1cccs1 | – | – | – | < 4.00 | Active | – | – | – | – | – |
| c1c[nH]c(CNCc2cc(CNCc3ccc[nH]3)cc(-c3cc(CNCc4ccc[nH]4)cc(CNCc4ccc[nH]4)c3)c2)c1 | inactive | 34.1 | inactive | 6.44 | Active | 1.4 ×10³ /M | 3.6 ×10⁴ /M | 6.35 | 2430 | – |
| O=C(NCc1cc(CNC(=O)c2ccco2)cc(-c2cc(CNC(=O)c3ccco3)cc(CNC(=O)c3ccco3)c2)c1)c1ccco1 | – | – | – | – | Active | – | – | – | – | IC50 (Zika virus [7]; vero): Nd(Insoluble) |
| c1csc(CNCc2cc(CNCc3cccs3)cc(-c3cc(CNCc4cccs4)cc(CNCc4cccs4)c3)c2)c1 | inactive | 4.12 | inactive | 5.88 | Active | 1.4 ×10² /M | inactive | 6.25 | 2470 | – |
| C(=N\Cc1cc(C/N=C/c2cccs2)cc(-c2cc(C/N=C/c3cccs3)cc(C/N=C/c3cccs3)c2)c1)/c1cccs1 | – | – | – | < 4.00 | Active | inactive | inactive | – | – | – |
| C(=N\Cc1cc(C/N=C/c2ccc[nH]2)cc(-c2cc(C/N=C/c3ccc[nH]3)cc(C/N=C/c3ccc[nH]3)c2)c1)/c1ccc[nH]1 | inactive | 46.1 | inactive | 5.87 | Active | 3 ×10³ /M | 2.4 ×10³ /M | 5.51 | 17600 | – |
| Cn1ccnc1CNCc1cc(CNCc2nccn2C)cc(-c2cc(CNCc3nccn3C)cc(CNCc3nccn3C)c2)c1 | – | – | – | < 4.00 | Active | 4.4 ×10³ /M | 5.9 ×10² /M | – | – | – |
| c1c[nH]c(CNCc2cc(CNCc3ccc[nH]3)cc(-c3cc(CNCc4ccc[nH]4)cc(Cn4cc(COCCOCCOCCOCc5cn(Cc6cc(CNCc7ccc[nH]7)cc(-c7cc(CNCc8ccc[nH]8)cc(CNCc8ccc[nH]8)c7)c6)nn5)nn4)c3)c2)c1 | inactive | 36.2 | inactive | 6.80 | Active | 2.6 ×10³ /M | 1.7 ×10³ /M | 6.62 | 2480 | inhibition (Vero [13]): Active; Activity (Zika virus [14]): Active; Activity (Zika virus [15]): Active; selectivity ratio [16]: > 220 |
